PubChem BioAssay
Records with an inconclusive call do not appear.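 How the source made its calls, unless noted: active means viability at or below 27.92% in each of two runs, the all-compound median minus 4 SD; inconclusive means no clear call, values can overlap the other calls; inactive means the rest.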

Key:
[1] = S. cerevisiae growth inhibition in permissive medium (OD615), pilot counter-assay for S. cerevisiae lifespan shortening project, permissive growth control (AID 705;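 active means growth inhibition above 25% in both replicates, a cutoff set 3 SD above the mean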); conditions: OD615, 24 h, at 10 µM, stronger effect = higher value
Procedure, shortened: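 System: Engineered DeaD yeast | Buffer or medium: SC raffinose/galactose permissive medium | Doses: 10 µM single dose, 0.25% DMSO | Times: 24 h exposure, 30 °C | Measured by: OD615 turbidity read | Read-out: Yeast growth inhibition indicated by reduced 24 h OD615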

[2] = S. cerevisiae growth inhibition in restrictive medium, OD615, pilot screen, restrictive growth control, yeast lifespan reduction project (AID 706;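 active means growth inhibition above a set limit, 3 SD over mean compound inhibition, in both replicates, cut at about 43% in these data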;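 further: modified DeaD lifespan yeast strain shifted to restrictive glucose medium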); conditions: OD615, 48 h, at 10 µM, stronger effect = higher value
Procedure, shortened: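 Assay system: engineered S. cerevisiae DeaD strain; Buffer or medium: CSMM-D glucose medium; Dosing: 10 µM compound, 0.25% DMSO; Times: cell pre-growth 4 h, compound exposure 48 h, 30 °C; Detection: absorbance (optical density) measured at 615 nm.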

[3] = doxorubicin toxicity protection in MRP-1 cells – H69AR cells, CellTiter-Glo, duplicate, MRP-1 activator project, pilot screen (AID 807;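 active means viability increase at or above a cutoff of the median across tested compounds plus 3 SD, cut at about 8.5% in these data, passing the limit was not always enough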;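 further: compound pretreatment 18-22 h then 72 h combined with doxorubicin; 0% = doxorubicin alone and 100% = vehicle without doxorubicin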); conditions: H69AR viability with doxorubicin, CellTiter-Glo luminescence; at 10 µM; stronger effect = higher value
[4] = viability of HCT116 without oncogenic beta-catenin – human colon tumor cells, pilot screen (AID 823;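 active means cell viability at or below a set limit in both duplicate runs, the limit being the all-compound median minus 4 SD, cut at about 23% in these data, passing the limit was not always enough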;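 further: 0% = wells killed by 20 µM Hyamine and 100% = untreated DMSO cell wells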); conditions: HCT116 beta-catenin knockout viability, CellTiter-Glo, 60 h; at 10 µM; stronger effect = lower value
[5] = viability of PTEN-null HCT116 cells – cell-based, HCT116 clonal line, CellTiter-Glo, pilot screen (AID 824); conditions: HCT116 PTEN-deleted viability, 60 h, at 10 µM, stronger effect = lower value;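 further: 0% = 20 µM Hyamine control and 100% = vehicle cell control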
[6] = RAM pathway blockade in budding yeast – dse1pr::URA3 reporter, 5-FOA selection, pilot screen (AID 869;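 active means inhibition over a set limit, the all-compound mean plus 3 SD, in both replicate runs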;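 further: 0% = DMSO wells with no growth and 100% = 10 µM 1-NA-PP1 with full growth; RAM network block rescues cells from 5-FOA so hits raise OD615 growth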); conditions: S. cerevisiae dse1pr::URA3 5-FOA growth, OD615, 2 d; at 10 µM; stronger effect = higher value; strain carries analog-sensitive mutant Cbk1 kinase
[7] = RAM signaling pathway blockade in yeast – S. cerevisiae, Pdr1DBD-CYC8 efflux-inhibited sensitized strain, primary screen (AID 1298;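 active means RAM network inhibition above 8.4% in each of two replicates, 3 SD over the compound average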;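 further: 0% = DMSO untreated cells without growth and 100% = 10 µM 1-NA-PP1 full growth; higher means more yeast growth rescued from 5-FOA killing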); conditions: S. cerevisiae cbk1-as DSE1-URA3 strain, 5-FOA growth OD615, 2 d; at 50 µM; stronger effect = higher value

O=C(c1ccccc1Cl)N1CCC(c2nc3c(nnn3Cc3ccco3)c(=O)[nH]2)CC1
inactive: growth inhibition [1] -6.62% | growth inhibition [2] -11.1% | viability increase [3] -4.32% | viability [4] 92.5% | viability [5] 87.3% | inhibition [6] 0.69% | RAM network inhibition [7] 3.74%

CN1CCN(c2ncnc3c2sc2nc(N4CCCC4)c4c(c23)CC(C)(C)OC4)CC1
inactive: growth inhibition [1] -21.2% | growth inhibition [2] -18.1% | viability increase [3] -3.25% | viability [4] 99.6% | viability [5] 97.1% | inhibition [6] 0.735% | RAM network inhibition [7] -0.84%

Cc1c(C(=O)NCC2CCCO2)oc2ccc(S(=O)(=O)N3CC(C)CC(C)C3)cc12 (stereo unspecified)
inactive: growth inhibition [1] -2.38% | growth inhibition [2] 14.2% | viability increase [3] -4.71% | viability [4] 44.5% | viability [5] 38.1% | inhibition [6] 3.72% | RAM network inhibition [7] 4.28%

Cc1cc(C)cc(N(CC(=O)N2CCN(Cc3ccccc3)CC2)S(=O)(=O)c2c(C)noc2C)c1
inactive: growth inhibition [1] -13.5% | growth inhibition [2] -29.5% | viability increase [3] -4.22% | viability [4] 101% | viability [5] 96.9% | inhibition [6] 1.84% | RAM network inhibition [7] 3.45%

Cc1cc(NC(=O)c2cc(-c3cccs3)nc3ccccc23)no1
inactive: growth inhibition [1] 3.04% | growth inhibition [2] -5.12% | viability increase [3] -6.62% | viability [4] 29.3% | viability [5] 30.9% | inhibition [6] 2.11% | RAM network inhibition [7] 8.27%

Cc1ccc2c(c1)-c1c(cnn1CC(=O)N1CCCN(Cc3ccccc3F)C1)CO2
inactive: growth inhibition [1] -0.225% | growth inhibition [2] -1.89% | viability increase [3] -2.83% | viability [4] 88.9% | viability [5] 93.1% | inhibition [6] 1% | RAM network inhibition [7] 1.9%

COc1ccc(CSc2nnnn2C)cc1F
inactive: growth inhibition [1] -3.21% | growth inhibition [2] 4.8% | viability increase [3] -0.89% | viability [4] 91.4% | viability [5] 95% | inhibition [6] 2.62% | RAM network inhibition [7] -0.46%

CCOC(=O)N1CCN(C(=O)C2CC(c3ccc(F)cc3)=NO2)CC1 (stereo unspecified)
inactive: growth inhibition [1] -5.22% | growth inhibition [2] -10.9% | viability increase [3] 1.33% | viability [4] 104% | viability [5] 108% | inhibition [6] 0.815% | RAM network inhibition [7] 2.2%

CCOC(=O)N1CCC(NC(=O)CSCc2nc(-c3sccc3C)oc2C)CC1
inactive: growth inhibition [1] -9.01% | growth inhibition [2] -10.5% | viability increase [3] -1.24% | viability [4] 90% | viability [5] 83.5% | inhibition [6] 1.34% | RAM network inhibition [7] 6.2%

O=C(CNS(=O)(=O)c1ccc(C(=O)N2CCCCC2)cc1)N1CCCCC1
inactive: growth inhibition [1] -11.9% | growth inhibition [2] -18.1% | viability increase [3] 0.86% | viability [4] 93.3% | viability [5] 90.8% | inhibition [6] -0.19% | RAM network inhibition [7] 3.77%

CC(=O)c1cccc(NC(=O)CN(c2ccc(F)cc2)S(C)(=O)=O)c1
inactive: growth inhibition [1] -13% | growth inhibition [2] -15.2% | viability increase [3] -3.2% | viability [4] 98.2% | viability [5] 98.7% | inhibition [6] 0.845% | RAM network inhibition [7] 5.96%

CC(=O)c1ccc(OCC(O)COc2ccc(C(C)=O)cc2)cc1
inactive: growth inhibition [1] -2.04% | growth inhibition [2] -4.87% | viability increase [3] 0.11% | viability [4] 96.2% | viability [5] 94.7% | inhibition [6] 1.22% | RAM network inhibition [7] 0.16%

Cc1ccccc1CN1CCN(CC(=O)NCc2ccccn2)C1=O
inactive: growth inhibition [1] 4.21% | growth inhibition [2] 10.8% | viability increase [3] 1.17% | viability [4] 106% | viability [5] 108% | inhibition [6] -0.32% | RAM network inhibition [7] 1.55%

COc1cccc(C2CC(c3cccc(C)c3)n3ncnc3N2)c1 (stereo unspecified)
inactive: growth inhibition [1] -9.14% | growth inhibition [2] -3.84% | viability increase [3] -2.07% | viability [4] 90% | viability [5] 90.4% | inhibition [6] 0.92% | RAM network inhibition [7] 0.74%

CC1=C(C(N)=O)C(c2ccccn2)n2nc(SCc3ccccc3Cl)nc2N1 (stereo unspecified)
inactive: growth inhibition [1] -4.42% | growth inhibition [2] -12.1% | viability increase [3] -1.33% | viability [4] 90.5% | viability [5] 83.3% | inhibition [6] 1.04% | RAM network inhibition [7] 0.26%

CCOc1ccc(NC(=O)CSc2nnc(Cn3c(=O)sc4ccccc43)n2C)cc1
inactive: growth inhibition [1] -5.25% | growth inhibition [2] -0.055% | viability increase [3] -2.49% | viability [4] 98% | viability [5] 103% | inhibition [6] 0.83% | RAM network inhibition [7] 7.78%

Cc1ccc(S(=O)(=O)n2ccnc2)cc1C
inactive: growth inhibition [1] -7.98% | growth inhibition [2] -8.12% | viability increase [3] -0.49% | viability [4] 96.1% | viability [5] 88.9% | inhibition [6] 1.86% | RAM network inhibition [7] 2.35%

COc1cccc(-c2cc(C(F)(F)F)nc(N3CCOCC3)n2)c1
inactive: growth inhibition [1] -4.32% | growth inhibition [2] -9.04% | viability increase [3] 0.16% | viability [4] 73.5% | viability [5] 77.8% | inhibition [6] 1.38% | RAM network inhibition [7] 6.83%
